pEC50, pIC50: −log10 of the molar value.

The subject of data set [1] is Huh-7. In words: Effective concentration required to inhibit replication of subgenomic HCV RNA in HUH-7 cells in the presence of 10% fetal calf serum. Type of data set: functional, cell-based. The settings on record: Homo sapiens. The procedure, abridged:
(§1)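 Subgenomic HCV replicon in HUH-7 cells, run in medium with 10% fetal calf serum (a modification of Bartenschlager's method). EC50 was determined only for compounds giving >50% inhibition in an initial screen at a fixed 5 μM. Values are the arithmetic mean ± half-range or standard error of at least two independent determinations, or from a single experiment where noted.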

The target in data set [2] is T1, pregnane X receptor (PXR, NR1I2) (Homo sapiens, UniProt O75469).
T1 sequence (O75469 whole entry): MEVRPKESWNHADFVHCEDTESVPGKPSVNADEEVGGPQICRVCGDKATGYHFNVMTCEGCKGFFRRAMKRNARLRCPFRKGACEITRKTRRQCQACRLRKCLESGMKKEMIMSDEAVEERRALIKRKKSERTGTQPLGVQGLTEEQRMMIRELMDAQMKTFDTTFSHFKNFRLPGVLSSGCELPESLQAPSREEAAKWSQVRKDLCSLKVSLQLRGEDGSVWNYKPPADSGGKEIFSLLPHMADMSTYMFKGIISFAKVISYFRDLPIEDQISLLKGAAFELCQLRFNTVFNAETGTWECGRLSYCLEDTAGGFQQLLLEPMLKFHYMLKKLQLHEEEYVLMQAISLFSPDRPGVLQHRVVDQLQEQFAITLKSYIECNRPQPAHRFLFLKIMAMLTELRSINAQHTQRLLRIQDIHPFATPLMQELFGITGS
Nature of the data set: Inhibition of pregnane X receptor mediated activation of alkaline phosphatase reporter gene at 10 uM. The format is functional. The procedure, abridged:
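HepG2 cells were cotransfected with a human PXR expression vector and a secreted alkaline phosphatase (SEAP) reporter driven by a synthetic PXR-responsive element. Cells were incubated 48 h with or without test compound, and SEAP activity was read with a commercial detection kit.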
On the technique in general: In a reporter assay the amount or activity of a reporter protein is the signal.

Data set [3] deals with T2, RNA-directed RNA polymerase (Hepacivirus hominis, UniProt O39930). In words: Inhibitory activity against by hepatitis C virus NS5B polymerase. In short, it runs like this:
(§2)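 Purified ΔC55 NS5B polymerase assayed with heterogenic template RNA. IC50 values come from a single experiment or are arithmetic means of multiple experiments, as footnoted; some were measured in duplicate.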

Data set [4] relates to Huh-7. In words: Effective concentration required to inhibit replication of subgenomic HCV RNA in HUH-7 cells. Type of data set: functional, cell-based. The note with it: Homo sapiens. The procedure, abridged:
as §1

A short description of data set [5]: Oral bioavailability in rat (dose 3 mg/kg). Type of data set: ADME, organism-based. The note with it: in vivo. The procedure, abridged: (§3)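 Sprague-Dawley rats and male beagle dogs, dosed as trifluoroacetate salts (mg/kg; n = 3, some n = 2). Rat vehicle: iv 20% DMSO/[…] with po PEG-400, or iv 20% DMSO/80% saline with po 50% PEG-400/50% H2O. Dog vehicle: iv 20% DMSO/40% PEG-400/40% H2O, po PEG-400. Plasma levels measured by HPLC–MS/MS; noncompartmental analysis; terminal half-life from iv.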

Data set [6] in a line: Plasma clearance in dog. Type of data set: ADME, organism-based, Canis lupus familiaris. The settings on record: read-out: Clp. In short, it runs like this:
as §3

A short description of data set [7]: Plasma clearance in rat. Type of data set: ADME, organism-based. The note with it: read-out: Clp. In short, it runs like this:
as §3

Data set [8] is described as follows: Plasma half life following 0.5 mg/kg iv administration in dog.
Data set [9] can be described thus: Plasma half life following 3 mg/kg iv administration in rat. More on the design: dose 3 mg/kg, route intravenous. The format is ADME, organism-based. The procedure, abridged:
as §3

Data set [10] in a line: Oral bioavailability in dog at a dose of 2 mg/kg. Type of data set: ADME, organism-based, Canis lupus familiaris. The settings on record: in vivo. In short, it runs like this: as §3
Data set [11] concerns the target T2, RNA-directed RNA polymerase. Nature of the data set: Inhibitory activity against hepatitis C virus NS5B polymerase enzyme; Range=6-9 nM. In short, it runs like this: as §2
Data set [12] has as its system Huh-7. In words: Effective concentration required to inhibit replication of subgenomic HCV RNA in HUH-7 cells in the presence of 50% normal human serum. Type of data set: functional, cell-based. In short, it runs like this:
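Subgenomic HCV replicon in HUH-7 cells run under high-serum conditions with 50% normal human serum in place of 10% fetal calf serum. EC50 values are the arithmetic mean ± half-range or standard error of at least two independent determinations.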

Data set [13] is described as follows: Plasma clearance after intravenous administration of 1 mg/kg in dog. The format is ADME, organism-based, Canis lupus familiaris. More on the design: dose 1 mg/kg, route intravenous. The settings on record: read-out: Clp. In short, it runs like this: as §3
Data set [14] is described as follows: Plasma half life following 1 mg/kg iv administration in dog. Type of data set: ADME, organism-based, Canis lupus familiaris. Details: dose 1 mg/kg, route intravenous. In short, it runs like this: as §3
The nature of data set [15]: Plasma clearance in dod. Type of data set: ADME, organism-based, Canis lupus familiaris. The settings on record: dog, read-out: Clp. In short, it runs like this:
as §3

T2 sequence (O39930 whole entry): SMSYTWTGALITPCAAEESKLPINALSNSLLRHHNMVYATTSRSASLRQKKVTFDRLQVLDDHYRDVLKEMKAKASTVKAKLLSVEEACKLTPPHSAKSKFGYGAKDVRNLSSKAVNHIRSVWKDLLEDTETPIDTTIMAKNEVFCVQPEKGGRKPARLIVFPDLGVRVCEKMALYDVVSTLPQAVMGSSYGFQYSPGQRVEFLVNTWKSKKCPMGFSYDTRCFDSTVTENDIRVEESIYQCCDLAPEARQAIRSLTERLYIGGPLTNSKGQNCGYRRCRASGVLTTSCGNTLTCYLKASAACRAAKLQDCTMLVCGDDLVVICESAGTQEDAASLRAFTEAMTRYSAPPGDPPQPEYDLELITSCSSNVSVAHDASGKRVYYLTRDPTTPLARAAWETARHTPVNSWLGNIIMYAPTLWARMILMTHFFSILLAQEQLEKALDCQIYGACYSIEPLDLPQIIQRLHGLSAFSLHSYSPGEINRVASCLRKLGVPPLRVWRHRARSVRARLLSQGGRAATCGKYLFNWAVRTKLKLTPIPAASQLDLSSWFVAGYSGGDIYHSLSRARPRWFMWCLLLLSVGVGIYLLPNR

For `CN(C)C(=O)Cn1c(-c2ccccc2)c(C2CCCCC2)c2ccc(C(=O)O)cc21`, the pEC50 (in general, the EC50 on a negative log10 scale, so that one unit is a factor of ten) in the data set with Huh-7 [1] was 5.82.

As to `CN1CCCC(CN(C)C(=O)Cn2c(-c3cccc(F)c3)c(C3CCCCC3)c3ccc(C(=O)O)cc32)C1` (stereo not given), the inhibition (in general, the share of the control response that was lost under treatment) at 10 µM in [2] stood at 72%.

For `CN1CCCC(CN(C)C(=O)Cn2c(-c3ccccc3)c(C3CCCC3)c3ccc(C(=O)O)cc32)C1` (stereo not given), the pIC50 – broadly, the IC50 on a negative log10 scale, so that one unit is a factor of ten – in data set [3] is 7.33. This compound showed a pEC50 with Huh-7 [4] of 6.40.

`CN(C)C1CCN(C(=O)Cn2c(-c3ccccc3)c(C3CCCCC3)c3ccc(C(=O)O)cc32)CC1`: testing at 10 µM in data set [2] gave an inhibition of 14%. Also, in [3], the pIC50 was 7.39. Further, in the data set with Huh-7 [1], the pEC50 is 6.52.

Compound `C=Cc1c(C2CCCCC2)c2ccc(C(=O)O)cc2n1CC(=O)N1CCC(N(C)C)CC1` gave a pIC50 in data set [3] of 7.31. Besides, the pEC50 in the data set with Huh-7 [1] is 5.55.

Regarding `CN1CCCC(CN(C)C(=O)Cn2c(-c3ccccc3)c(C3CCCCC3)c3ccc(C(=O)O)cc32)C1` (stereo not given), the bioavailability (usually the share of a dose that reaches the circulation, judged against a reference dose that is usually intravenous) in data set [5] turned out to be 1.9%; in data set [10], 28%. The clearance in data set [6] turned out to be 22 mL/min/kg; in [7] it was 51 mL/min/kg. Moreover, at 10 µM the inhibition in data set [2] was 10%. The compound further gave a pIC50 in data set [3] of 7.74. For the same compound, the half-life (commonly the time needed for the level to fall by half in the phase considered) in data set [8] was 1.2 h; in data set [9] it was 1.5 h. Also, the negative-log EC50 (pEC50) with Huh-7 [4] was 6.52.

Turning to `CN(C)C1CCN(C(=O)Cn2c(-c3ccccc3)c(C3CCCCC3)c3cc(C(=O)O)ccc32)C1` (stereo not given), in data set [3], the pIC50 is 6.61. The compound further had a pEC50 in the data set on Huh-7 [4] of 5.30.

As for `CN1CCN(C(=O)Cn2c(-c3ccccc3)c(C3CCCC3)c3ccc(C(=O)O)cc32)CC1`, in [3], the pIC50 was 7.17. In the data set with Huh-7 [4], the pEC50 was 6.10.

Consider `CN(C)Cc1cccc(-c2c(C3CCCCC3)c3ccc(C(=O)O)cc3n2CC(=O)N(C)C)c1`, for which the pIC50 in data set [3] was 6.83. In addition, the pEC50 with Huh-7 [1] is 5.48.

Turning to `CCN(CC)C1CCN(C(=O)Cn2c(-c3ccc(OC)cc3)c(C3CCCCC3)c3ccc(C(=O)O)cc32)CC1`, the pIC50 in data set [11] is 8.05. Also, the pEC50 with Huh-7 [12] was 6.37; in the data set on Huh-7 [1], 6.84.

In [2], `CN(C)C1CCN(C(=O)Cn2c(-c3ccc(Cl)cc3)c(C3CCCCC3)c3ccc(C(=O)O)cc32)CC1` returned an inhibition at 10 µM of 15%.

For `COc1ccc(-c2c(C3CCCCC3)c3ccc(C(=O)O)cc3n2CC(=O)N2CCC(N(C)C)CC2)cc1`, the pIC50 in [11] is 8.05. In addition, the values for the pEC50 in the data set with Huh-7 [12] and in the data set with Huh-7 [1] were 6.17 and 6.80, respectively.

Turning to `CN(C)C(=O)Cn1c(-c2ccoc2)c(C2CCCCC2)c2ccc(C(=O)O)cc21`, in [3], the pIC50 was 7.51. Besides, in the data set with Huh-7 [1], the pEC50 is 6.10.

Regarding `CN(C)C1CCN(C(=O)Cn2c(-c3ccccc3)c(C3CCCC3)c3ccc(C(=O)O)cc32)C1` (stereo not given), in [3], the pIC50 is 7.11. Further, the pEC50 in the data set on Huh-7 [4] was 5.82.

As to `CN1CCN(C(=O)Cn2c(-c3ccccc3)c(C3CCCCC3)c3cc(C(=O)O)ccc32)CC1`, the pIC50 in data set [3] was 6.35. The compound also showed a pEC50 in the data set with Huh-7 [4] of 5.46.

`CN(C)C1CCN(C(=O)Cn2c(C3=CCCCC3)c(C3CCCCC3)c3ccc(C(=O)O)cc32)CC1` showed a pIC50 in data set [3] of 7.74. Besides, in the data set with Huh-7 [1], the pEC50 is 6.40.

`CCN(CC)C1CCN(C(=O)Cn2c(-c3ccc(Cl)cc3)c(C3CCCCC3)c3ccc(C(=O)O)cc32)CC1`: the bioavailability is 10% in data set [5] and 51% in [10]. Further, the clearance in data set [13] was 9 mL/min/kg; in data set [15] it was 9 mL/min/kg; in [7], 44 mL/min/kg. For the same compound, the half-life in data set [14] was 5 h; in data set [9], 3.1 h. The pIC50 in data set [11] is 8.05. The pEC50 in the data set on Huh-7 [12] is 6.34; with Huh-7 [1] it was 6.90.

Compound `O=C(O)c1ccc2c(C3CCCCC3)c(-c3ccoc3)n(CC(=O)N3CCC(N4CCC4)CC3)c2c1` gave a negative-log IC50 (pIC50) in [11] of 8.05. Besides, the pEC50 in the data set with Huh-7 [12] is 6.20; in the data set on Huh-7 [1], 6.70.

With `CC(C)N(C)Cc1cccc(-c2c(C3CCCCC3)c3ccc(C(=O)O)cc3n2CC(=O)N(C)C)c1`, the negative logarithm of the IC50 (pIC50) in [3] was 7.11. The negative logarithm of the EC50 (pEC50) with Huh-7 [1] was 5.96.

Take `CN(C)C(=O)Cn1c(-c2cccnc2)c(C2CCCCC2)c2ccc(C(=O)O)cc21`: in data set [3], the pIC50 is 6.48. Moreover, the negative-log EC50 (pEC50) in the data set on Huh-7 [1] is 4.89.

On to `CN(C)Cc1ccc(-c2c(C3CCCCC3)c3ccc(C(=O)O)cc3n2CC(=O)N(C)C)cc1`, for which the pIC50 in [3] was 6.04. Also, the pEC50 with Huh-7 [1] is 4.75.

For the compound `CN(C)C1CCN(C(=O)Cn2c(C3CCCCC3)c(C3CCCCC3)c3ccc(C(=O)O)cc32)CC1`, the pIC50 in data set [3] was 7.14. In addition, in the data set on Huh-7 [1], the pEC50 was 5.40.

In data set [3], `CN(C)C(=O)Cn1c(-c2cccc(CN3CCCC(F)(F)C3)c2)c(C2CCCCC2)c2ccc(C(=O)O)cc21` showed a pIC50 of 7.74. In the data set with Huh-7 [1], the pEC50 was 6.22.

Take `CN(C)C1CCN(C(=O)Cn2c(-c3cccc(F)c3)c(C3CCCCC3)c3ccc(C(=O)O)cc32)CC1`: at 10 µM the inhibition in [2] was 10%.

With `CCN(CC)CC1CN(C(=O)Cn2c(-c3ccc(OC)cc3)c(C3CCCCC3)c3ccc(C(=O)O)cc32)CCO1` (stereo not given), the pIC50 in data set [11] is 8.05. Besides, the figures for the negative-log EC50 (pEC50) in the data set on Huh-7 [12] and in the data set with Huh-7 [1] were 6.42 and 6.82, respectively.

In turn, `CN(C)C(=O)Cn1c(-c2ccncc2)c(C2CCCCC2)c2ccc(C(=O)O)cc21` had a pIC50 in data set [3] of 6.87. Besides, the pEC50 in the data set with Huh-7 [1] was 5.17.

On to `CN1CCCC(CN(C)C(=O)Cn2c(-c3ccc(Cl)cc3)c(C3CCCCC3)c3ccc(C(=O)O)cc32)C1` (stereo not given), for which the inhibition at 10 µM in data set [2] came to 92%. The compound also showed a pIC50 in data set [3] of 7.92. Further, in the data set with Huh-7 [4], the pEC50 was 6.52.

As to `CN(C)Cc1cc(-c2c(C3CCCCC3)c3ccc(C(=O)O)cc3n2CC(=O)N(C)C)ccc1Cl`, the pIC50 in [3] was 7.11. Besides, in the data set with Huh-7 [1], the pEC50 is 5.57.

In data set [3], `COc1ccc(-c2c(C3CCCCC3)c3ccc(C(=O)O)cc3n2CC(=O)N(C)C)cn1` showed a pIC50 of 7.16. The negative-log EC50 (pEC50) in the data set with Huh-7 [1] was 5.74.

Values taken from ChEMBL document CHEMBL1140313, “Potent inhibitors of subgenomic hepatitis C virus RNA replication through optimization of indole-N-acetamide allosteric inhibitors of the viral NS5B polymerase” (J Med Chem, 2005).
